In ChEMBL document CHEMBL3526041, “Absorption, metabolism and excretion of [(14)C]mirabegron (YM178), a potent and selective β(3)-adrenoceptor agonist, after oral administration to healthy male volunteers” (Drug Metab Dispos, 2012):

What was measured:
Format in all cases: ADME, organism-based
Design in all cases: dosed compound name [14C]Mirabegron
Conditions in all cases: in vivo
[1] = Drug recovery in healthy human urine treated with [14C]mirabegron at 160 mg, po as single dose measured up to 48 hrs
Method in brief: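 Urine was collected at 0–6, 6–12, 12–24 and 24–48 h after a single oral 160 mg [14C]mirabegron dose in four men, with dichlorvos added. Samples underwent solid-phase extraction and radio-HPLC (C18, 40°C), with eluate fractions counted by scintillation. Each peak, as a percentage of eluted radioactivity, was converted to % of dose without recovery correction; mean ± S.D.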

[2] = tested on: Plasma; test: Drug recovery in healthy human plasma treated with [14C]mirabegron at 160 mg, po as single dose measured at 2 hrs
Method in brief: (§1)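 Plasma taken at 2, 4, 8 and 12 h from the four subjects was pooled at each time point, with dichlorvos added. Pools underwent solid-phase extraction, then HPLC with fractions counted by low-level liquid scintillation. Each peak is expressed as % of the radioactivity injected onto HPLC.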

[3] = tested on: Plasma; test: Drug recovery in healthy human plasma treated with [14C]mirabegron at 160 mg, po as single dose measured at 4 hrs; method in brief: as §1
[4] = tested on: Plasma; test: Drug recovery in healthy human plasma treated with [14C]mirabegron at 160 mg, po as single dose measured at 8 hrs; method in brief: as §1
[5] = tested on: Plasma; test: Drug recovery in healthy human plasma treated with [14C]mirabegron at 160 mg, po as single dose measured at 12 hrs; method in brief: as §1

SMILES	Compound recovery [1]	Compound recovery [2]	Compound recovery [3]	Compound recovery [4]	Compound recovery [5]
CC(=O)Nc1ccc(CCNC[C@H](O)c2ccccc2)cc1.Cl	2.9%	3.7%	4.9%	9.4%	13%
Nc1nc(CC(=O)Nc2ccc(CCN(C[C@H](O)c3ccccc3)O[C@@H]3O[C@H](C(=O)O)[C@@H](O)[C@H](O)[C@H]3O)cc2)cs1	0.6%	6.9%	5.9%	3.5%	Below limit of detection
Cl.Nc1ccc(CCNC[C@H](O)c2ccccc2)cc1	1.7%	3.3%	4.3%	6.2%	7.6%
Nc1nc(CC(=O)Nc2ccc(CC(=O)O)cc2)cs1.O=C(O)C(F)(F)F	1.3%	2.2%	1.4%	Below limit of detection	Below limit of detection
